These results are taken from ChEMBL document CHEMBL3351450 (Bioorg Med Chem, 2014).

A short description of data set [1]: Metabolic stability in human liver S9 fraction assessed as compound remaining at 1 uM after 5 mins by LC-MS/MS analysis. It is filed as ADME, subcellular. The conditions noted are these: read-out: Stability.
The test system of the next data set is Liver. Briefly: Intrinsic clearance in human liver S9 fraction. It is filed as ADME, subcellular.
Data set [2] is described as follows: Metabolic stability in human liver S9 fraction assessed as compound remaining at 1 uM after 15 mins by LC-MS/MS analysis. It is filed as ADME, subcellular. The conditions noted are these: read-out: Stability.
A short description of data set [3]: Half life in Sprague-Dawley rat at 30 mg/kg, po. The conditions noted are these: in vivo. It is filed as ADME, organism-based. Set-up: dose 30 mg/kg, route oral. The method, boiled down:
(§1)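 Male SD rats, 3 per route. Oral dose given by gavage as a suspension in 0.5% Tween 80 (w/v). IV dose given via the femoral vein in DMSO/PEG-400/saline (5:65:30). Tail-vein blood drawn over 24 h and centrifuged to plasma. Parent and metabolite measured by LC–MS/MS.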

Data set [4] is described as follows: Tmax in Sprague-Dawley rat at 30 mg/kg, po. The data set is classed as ADME, organism-based. Also on record: dose 30 mg/kg, route oral. The note with it: in vivo. In short, it runs like this: (§2)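 Male SD rats, three per route. Oral gavage of a suspension in 0.5% Tween 80 (30 mg/kg). IV via femoral vein in DMSO/PEG-400/saline 5:65:30 (3 mg/kg). Tail-vein blood sampled over 24 h. Plasma stored at -20 °C and analysed by LC–MS/MS for parent and metabolite. Values reported as mean ± SD of three rats.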

Data set [5] is described as follows: AUC (0 to infinity) in Sprague-Dawley rat at 30 mg/kg, po. Also on record: time infinity, dose 30 mg/kg, route oral. It is filed as ADME, organism-based. The note with it: plasma. In short, it runs like this:
as §1

Data set [6] in a line: Cmax in Sprague-Dawley rat at 3 mg/kg, iv. The data set is classed as ADME, organism-based. The conditions noted are these: in vivo. Also on record: dose 3 mg/kg, route intravenous. In short, it runs like this:
as §1

Data set [7] is described as follows: AUC (0 to infinity) in Sprague-Dawley rat at 3 mg/kg, iv. Also on record: dose 3 mg/kg, route intravenous, time infinity. The data set is classed as ADME, organism-based. The note with it: plasma. The method, boiled down: as §1
Data set [8] in a line: Tmax in Sprague-Dawley rat at 3 mg/kg, iv. It is filed as ADME, organism-based. The conditions noted are these: in vivo. Set-up: dose 3 mg/kg, route intravenous. In short, it runs like this: as §2
A short description of data set [9]: Half life in Sprague-Dawley rat at 3 mg/kg, iv. The data set is classed as ADME, organism-based. Also on record: dose 3 mg/kg, route intravenous. The note with it: in vivo. The method, boiled down: as §1
The nature of data set [10]: Cmax in Sprague-Dawley rat at 30 mg/kg, po. It is filed as ADME, organism-based. Set-up: dose 30 mg/kg, route oral. The note with it: in vivo. The method, boiled down: as §1
A short description of data set [11]: Oral bioavailability in Sprague-Dawley rat at 30 mg/kg. It is filed as ADME, organism-based. The conditions noted are these: in vivo. In short, it runs like this: as §2

`Fc1ccc(-c2n[nH]c(CCCc3ccccc3)c2-c2ccncc2)cc1`: in data set [1], the remaining at 5 min, 1 µM is 81.5%. The compound also had a CLint in the data set with Liver of 81.8 µL/min/mg. Further, the remaining at 0.25 h, 1 µM in [2] amounted to 50.3%.
On to `O=C(Cc1ccccc1Cl)Nc1onc(-c2ccc(F)cc2F)c1-c1ccncn1`, for which the remaining at 5 min, 1 µM in data set [1] worked out at 20.4%.
With `O=C(Cc1ccccc1F)Nc1onc(-c2ccc(F)cc2)c1-c1ccncn1`, in [1], the remaining at 5 min, 1 µM stood at 10%.
Regarding `O=C(Cc1ccccc1)Nc1onc(-c2ccc(F)cc2)c1-c1ccncc1`, the remaining at 5 min, 1 µM in [1] was found to be 79.7%. Moreover, the CLint in the data set with Liver worked out at 91 µL/min/mg. Besides, the remaining at 0.25 h, 1 µM in [2] came out at 64.3%.
As to `O=C(Cc1ccccc1)Nc1onc(-c2ccc(F)cc2)c1-c1ccncn1`, the remaining at 5 min, 1 µM in [1] came out at 5.6%.
As for `Cc1cc(-c2noc(NC(=O)Cc3ccccc3C)c2-c2ccncn2)ccc1F`, in data set [1], the remaining at 5 min, 1 µM amounted to 52.6%.
As for `O=C(Cc1ccccc1Cl)Nc1onc(-c2ccc(F)cc2)c1-c1ccncn1`, the remaining at 5 min, 1 µM in data set [1] is 5.8%.
For orientation: half-life means how long it takes for the measured level to halve. Higher therefore signals slow loss. The Tmax is the time from dosing to the highest level. Broadly, the AUC(0-inf) is total exposure, with the tail of the curve extrapolated. A low value points to less exposure. What is called Cmax is the maximum level reached in the sampled fluid or tissue. As to `Nc1onc(-c2ccc(F)cc2)c1-c1ccncn1`, the half-life in data set [3] was 58.8 min; in data set [9], 25.7 min. Moreover, the time of peak concentration (Tmax) in data set [4] was 200 min; in data set [8] it was 30 min. Further, the total exposure AUC(0-inf) in data set [5] was 760 ng·h/mL; in data set [7] it was 924 ng·h/mL. Moreover, the Cmax in data set [6] was 744 ng/mL; in data set [10], 136 ng/mL.
As for `O=C(Cc1ccccc1)Nc1[nH]nc(-c2ccc(F)cc2)c1-c1ccncc1`, in [1], the remaining at 5 min, 1 µM was 90.4%. The CLint in the data set with Liver worked out at 40.6 µL/min/mg. Besides, in [2], the remaining at 0.25 h, 1 µM came to 86.2%.
On to `O=C(Nc1onc(-c2ccc(F)cc2)c1-c1ccncc1)c1ccccc1`, for which, in data set [1], the remaining at 5 min, 1 µM was found to be 39.6%. The remaining at 0.25 h, 1 µM in data set [2] is 10.9%.
Regarding `Cc1cccc(-c2noc(NC(=O)Cc3ccccc3Cl)c2-c2ccncn2)c1`, in data set [1], the remaining at 5 min, 1 µM was found to be 21.2%.
On to `Cn1nc(NC(=O)Cc2ccccc2)c(-c2ccncc2)c1-c1ccc(F)cc1`, for which the remaining at 5 min, 1 µM in data set [1] worked out at 84.4%. For the same compound, the CLint in the data set on Liver was determined as 68.1 µL/min/mg. For the same compound, the remaining at 0.25 h, 1 µM in [2] was 65%.
Regarding `O=C(CCCc1ccccc1)Nc1onc(-c2ccc(F)cc2)c1-c1ccncc1`, the remaining at 5 min, 1 µM in [1] was 50.7%. For the same compound, the CLint with Liver is 272 µL/min/mg. The remaining at 0.25 h, 1 µM in [2] was 28.5%.
What is called bioavailability is dose-corrected exposure relative to a reference, in per cent. Regarding `O=C(Cc1c(F)cccc1Cl)Nc1onc(-c2ccc(F)cc2)c1-c1ccncn1`, the remaining at 5 min, 1 µM in data set [1] is 16.1%. Besides, the half-life in data set [3] is 1120 min; in data set [9], 28.4 min. Further, the time to peak (Tmax) in [4] was found to be 200 min; in data set [8], 4.8 min. Besides, the AUC(0-inf) was found to be 23.7 ng·h/mL in data set [5] and 505 ng·h/mL in data set [7]. In addition, the maximum concentration (Cmax) in data set [6] is 363 ng/mL; in data set [10], 0.88 ng/mL. For the same compound, the bioavailability in data set [11] was under 1%.
Consider `O=C(CCc1ccccc1)Nc1onc(-c2ccc(F)cc2)c1-c1ccncc1`, for which, in data set [1], the remaining at 5 min, 1 µM came out at 32.1%. The compound further displayed a CLint with Liver of 455 µL/min/mg. Moreover, the remaining at 0.25 h, 1 µM in data set [2] is 27.9%.
On to `O=C(Cc1ccccc1Cl)Nc1onc(-c2ccc(Cl)cc2)c1-c1ccncn1`, for which, in data set [1], the remaining at 5 min, 1 µM turned out to be 96.6%.
As for `CC(=O)Nc1onc(-c2ccc(F)cc2)c1-c1ccncc1`, the remaining at 5 min, 1 µM in data set [1] was determined as 92.4%. This compound returned a CLint in the data set on Liver of 31.6 µL/min/mg. In [2], the remaining at 0.25 h, 1 µM amounted to 82.5%.
As for `Cc1ccc(C)c(CC(=O)Nc2onc(-c3ccc(F)cc3)c2-c2ccncn2)c1`, the remaining at 5 min, 1 µM in data set [1] was 53.9%.
